These results are taken from ChEMBL document CHEMBL1177656, “Improved P2 phenylglycine-based hepatitis C virus NS3 protease inhibitors with alkenylic prime-side substituents” (Bioorg Med Chem, 2010).

Molecules are shown by their SMILES.

The target in experiment [1] is NS3 protease (Hepacivirus C, UniProt C1KIQ2, D168V). Kind of experiment: Inhibition of HCV NS3 protease D168V mutant by FRET assay. On the set-up: species or system Hepacivirus hominis. The procedure, abridged:
(§1)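 Buffer was 50 mM HEPES pH 7.5, 10 mM DTT, 40% glycerol, 0.1% n-octyl-β-D-glucoside and 3.3% DMSO. Reaction started with the FRET substrate Ac-DED(Edans)EEAbu[COO]ASK(Dabcyl)-NH2. Ki derived by non-linear regression.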

For the next experiment, the system named is Hepatitis C virus. Kind of experiment: Antiviral activity against HCV 1B […] by firefly luciferase reporter gene assay. Format: functional, organism-based, Hepacivirus hominis. The following applies: genotype 1b, Huh-7. In general terms: Reporter assays use an easily measured gene product as a stand-in for the process of interest.

Experiment [2] is described as follows: Inhibition of HCV NS3 protease by FRET assay. On the set-up: species or system Hepacivirus hominis. The procedure, abridged: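 Buffer was 50 mM HEPES pH 7.5, 10 mM DTT, 40% glycerol, 0.1% n-octyl-β-D-glucoside and 3.3% DMSO. Reaction was started with FRET substrate Ac-DED(Edans)EEAbu[COO]ASK(Dabcyl)-NH2. Ki was obtained by non-linear regression.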
In experiment [3] the target is NS3 protease (Hepatitis C virus subtype 1b, UniProt Q0ZMF1, A156T). Kind of experiment: Inhibition of HCV NS3 protease A156T mutant by FRET assay. The arrangement: species or system Hepacivirus hominis. In short, it runs like this: as §1

In the case of `C=CCCCS(=O)(=O)NC(=O)[C@H](CCC)NC(=O)[C@H](NC(=O)[C@@H](NC(=O)OC(C)(C)C)C(C)(C)C)c1ccc(Oc2cc(-c3ccccc3)nc3cc(OC)ccc23)c(C=C)c1`, the values for the inhibition constant (Ki) (at NS3 protease [1]; in experiment [2]; at NS3 protease [3]) were 380 nM, 48 nM and 86 nM, respectively. The compound further yielded a concentration for a half-maximal effect (EC50) with Hepatitis C virus of 8900 nM.

`C=CCc1ccccc1S(=O)(=O)NC(=O)[C@H](CCC)NC(=O)[C@@H](NC(=O)[C@@H](NC(=O)OC(C)(C)C)C(C)(C)C)c1ccc(Oc2cc(-c3ccccc3)nc3cc(OC)ccc23)c(C=C)c1`: the EC50 in the experiment with Hepatitis C virus was > 10000 nM. In experiment [2], the Ki came out at 140 nM.

In the case of `C=CCCCS(=O)(=O)NC(=O)[C@H](CCC)NC(=O)[C@@H](NC(=O)[C@@H](NC(=O)OC(C)(C)C)C(C)(C)C)c1ccc(Oc2cc(-c3ccccc3)nc3cc(OC)ccc23)c(C=C)c1`, the Ki on NS3 protease [1] came to 140 nM; in experiment [2], 63 nM; at NS3 protease [3], 180 nM. The EC50 in the experiment with Hepatitis C virus was > 10000 nM.

`C=CCc1ccccc1S(=O)(=O)NC(=O)[C@H](CCC)NC(=O)[C@H](NC(=O)[C@@H](NC(=O)OC(C)(C)C)C(C)(C)C)c1ccc(Oc2cc(-c3ccccc3)nc3cc(OC)ccc23)c(C=C)c1` had an EC50 in the experiment with Hepatitis C virus of 3000 nM. Moreover, the Ki in experiment [2] was 35 nM.

For `C=CCCCS(=O)(=O)NC(=O)[C@H](CCC)NC(=O)[C@@H]1C[C@@H](Oc2cc(-c3ccccc3)nc3cc(OC)ccc23)CN1C(=O)[C@@H](NC(=O)OC(C)(C)C)C(C)(C)C`, in experiment [2], the affinity corresponds to a Ki of 300 nM.

In the experiment with Hepatitis C virus, `CC[C@@H]1C[C@]1(NC(=O)[C@@H]1C[C@@H]2CN1C(=O)[C@H](C(C)(C)C)NC(=O)OCC(C)(C)CCCCc1cccc3c1CN(C3)C(=O)O2)C(=O)NS(=O)(=O)C1CC1` [VANIPREVIR] came in with an EC50 of 5 nM. This compound showed an inhibition constant (Ki) in experiment [2] of 0.06 nM.

In turn, `CC(C)(C)NC(=O)N[C@H](C(=O)N1C[C@H]2[C@@H]([C@H]1C(=O)NC(CC1CCC1)C(=O)C(N)=O)C2(C)C)C(C)(C)C` (some centres not stated) [BOCEPREVIR] had an inhibitory constant (Ki) in experiment [2] of 14 nM.

`C=Cc1cc([C@H](NC(=O)[C@@H](NC(=O)OC(C)(C)C)C(C)(C)C)C(=O)N[C@@H](CCC)C(=O)NS(=O)(=O)c2ccccc2)ccc1Oc1cc(-c2ccccc2)nc2cc(OC)ccc12` came in with an inhibitory constant (Ki) in experiment [2] of 290 nM.

`C=CCC1(S(=O)(=O)NC(=O)[C@H](CCC)NC(=O)[C@@H](NC(=O)[C@@H](NC(=O)OC(C)(C)C)C(C)(C)C)c2ccc(Oc3cc(-c4ccccc4)nc4cc(OC)ccc34)c(C=C)c2)CC1` had a Ki in experiment [2] of 330 nM.

Compound `C=Cc1cc([C@@H](NC(=O)[C@@H](NC(=O)OC(C)(C)C)C(C)(C)C)C(=O)N[C@@H](CCC)C(=O)NS(=O)(=O)c2ccccc2)ccc1Oc1cc(-c2ccccc2)nc2cc(OC)ccc12` registered a Ki in experiment [2] of 130 nM.

In the case of `CCC[C@H](NC(=O)[C@@H]1[C@H]2CCC[C@H]2CN1C(=O)[C@@H](NC(=O)[C@@H](NC(=O)c1cnccn1)C1CCCCC1)C(C)(C)C)C(=O)C(=O)NC1CC1` [TELAPREVIR], the Ki in experiment [2] came out at 40 nM.

As to `COc1ccc2c(O[C@@H]3C[C@H]4C(=O)N[C@]5(C(=O)NS(=O)(=O)C6CC6)C[C@H]5/C=C\CCCCN(C)C(=O)[C@@H]4C3)cc(-c3nc(C(C)C)cs3)nc2c1C` [SIMEPREVIR], in experiment [2], the Ki amounted to 0.36 nM.

Turning to `CCC[C@H](NC(=O)[C@@H](NC(=O)[C@@H](NC(=O)OC(C)(C)C)C(C)(C)C)c1ccc(Oc2cc(-c3ccccc3)nc3cc(OC)ccc23)cc1)C(=O)NS(=O)(=O)c1ccccc1`, the Ki in experiment [2] was found to be 230 nM.

In the experiment with Hepatitis C virus, `COc1ccc2c(O[C@@H]3C[C@H]4C(=O)N[C@]5(C(=O)O)C[C@H]5/C=C\CCCCC[C@H](NC(=O)OC5CCCC5)C(=O)N4C3)cc(-c3csc(NC(C)C)n3)nc2c1` [CILUPREVIR] displayed an EC50 of 4 nM. The Ki in experiment [2] came to 0.3 nM.

Turning to `C=CCCCCS(=O)(=O)NC(=O)[C@H](CCC)NC(=O)[C@@H](NC(=O)[C@@H](NC(=O)OC(C)(C)C)C(C)(C)C)c1ccc(Oc2cc(-c3ccccc3)nc3cc(OC)ccc23)c(C=C)c1`, the Ki at NS3 protease [1] was determined as 390 nM; in experiment [2], 120 nM; on NS3 protease [3], 380 nM. The EC50 in the experiment on Hepatitis C virus is > 10000 nM.

`C=Cc1cc([C@@H](NC(=O)[C@@H](NC(=O)OC(C)(C)C)C(C)(C)C)C(=O)N[C@@H](CCC)C(=O)NS(=O)(=O)c2ccccc2C=C)ccc1Oc1cc(-c2ccccc2)nc2cc(OC)ccc12`: the Ki on NS3 protease [1] was found to be 230 nM; in experiment [2], 47 nM; at NS3 protease [3], 180 nM. Also, the EC50 in the experiment with Hepatitis C virus came to 5400 nM.

For the compound `C=CCCCCS(=O)(=O)NC(=O)[C@H](CCC)NC(=O)[C@H](NC(=O)[C@@H](NC(=O)OC(C)(C)C)C(C)(C)C)c1ccc(Oc2cc(-c3ccccc3)nc3cc(OC)ccc23)c(C=C)c1`, the results for the inhibitory constant (Ki) (at NS3 protease [1]; in experiment [2]; on NS3 protease [3]) were 530 nM, 100 nM and 270 nM, respectively. Moreover, a half-maximal effect with Hepatitis C virus (EC50) was put at 4700 nM.

Turning to `CC(C)(C)OC(=O)N[C@H]1CCCCC/C=C\C2C[C@@]2(C(=O)NS(=O)(=O)C2CC2)NC(=O)[C@@H]2C[C@@H](OC(=O)N3Cc4cccc(F)c4C3)CN2C1=O` (single isomer, unassigned) [DANOPREVIR], the EC50 with Hepatitis C virus stood at 2.1 nM.

Turning to `C=Cc1cc([C@H](NC(=O)[C@@H](NC(=O)OC(C)(C)C)C(C)(C)C)C(=O)N[C@@H](CCC)C(=O)NS(=O)(=O)c2ccccc2C=C)ccc1Oc1cc(-c2ccccc2)nc2cc(OC)ccc12`, the Ki turned out to be 450 nM at NS3 protease [1], 120 nM in experiment [2] and 250 nM on NS3 protease [3]. Also, the EC50 in the experiment with Hepatitis C virus was > 10000 nM.

`C=CCC1(S(=O)(=O)NC(=O)[C@H](CCC)NC(=O)[C@H](NC(=O)[C@@H](NC(=O)OC(C)(C)C)C(C)(C)C)c2ccc(Oc3cc(-c4ccccc4)nc4cc(OC)ccc34)c(C=C)c2)CC1` had an inhibition constant (Ki) in experiment [2] of 190 nM.

The term Ki denotes the dissociation constant of the complex between target and ligand, obtained from inhibition or displacement. A lower Ki goes with a stronger hold on the target. Usually EC50 stands for the concentration needed to bring the measured effect to its halfway point.
